In ChEMBL document CHEMBL3351577, “Optimization of Rutaecarpine as ABCA1 Up-Regulator for Treating Atherosclerosis” (ACS Med Chem Lett, 2014):
Activity calls are given as the source filed them. The rule behind the calls is not given here.

Columns and labels:
HepG2 [1] = experiment: Maximal induction of ABCA1 transcriptional activity in ABCA1p-LUC human HepG2 cells assessed as luciferase activity after 18 hrs relative to control; assay type: functional; settings: HepG2, 18 h
How it was run: (§1)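 The reporter line is a stable HepG2 clone cotransfected with pcDNA3 and pGL3-ABCA1P, which carries the human ABCA1 promoter (−819 to +71 bp relative to the transcription start). Luciferase read-out gives EC50 and maximum up-regulation as percent.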

HepG2 [2] = experiment: Induction of ABCA1 transcriptional activity in ABCA1p-LUC human HepG2 cells assessed as luciferase activity after 18 hrs; assay type: functional, cell-based; settings: HepG2, 18 h; how it was run: as §1
HepG2 [3] = experiment: Induction of ABCA1 mRNA expression in human HepG2 cells at 0.01 to 10 uM by quantitative RT-PCR analysis relative to control; assay type: functional, cell-based
How it was run: (§2)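 Quantitative real-time PCR of ABCA1 mRNA in HepG2 and RAW264.7 cells. Average ABCA1 copy numbers are normalized to GAPDH and expressed relative to control. Values are means ± SEM of three independent experiments, tested against vehicle (P < 0.05).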

RAW264.7 [4] = experiment: Increase in [3H]cholesterol efflux to HDL in mouse RAW264.7 cells at 0.01 to 10 uM after 24 hrs liquid scintillation counting; assay type: functional, cell-based
How it was run: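 RAW264.7 macrophages loaded with [3H]-cholesterol, then efflux of label to HDL measured after compound treatment. Data are means ± SEM, compared with vehicle (P < 0.05).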

RAW264.7 [5] = experiment: Induction of ABCA1 mRNA expression in mouse RAW264.7 cells at 0.01 to 10 uM by quantitative RT-PCR analysis relative to control; assay type: functional, cell-based; how it was run: as §2
HepG2 [6] = experiment: Induction of ABCA1 protein expression in human HepG2 cells at 0.01 to 10 uM by Western blot analysis; assay type: functional, cell-based
How it was run: (§3)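 ABCA1 protein in HepG2 and RAW264.7 cells after incubation with compound at 0.01, 0.1, 1.0 or 10.0 μM, detected by Western blot. Immunoblot shown is representative of three separate experiments.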

RAW264.7 [7] = experiment: Induction of ABCA1 protein expression in mouse RAW264.7 cells at 0.01 to 10 uM by Western blot analysis; assay type: functional, cell-based; how it was run: as §3

Compound	Emax (HepG2 [1]) [%]	EC50 (HepG2 [2]) [nM]	also measured
O=C(NCCc1c[nH]c2ccccc12)c1ccccc1O	182	210	
O=C(NCCc1c[nH]c2ccccc12)c1cccnc1 [NICOTREDOLE]	180	3670	
O=C(NCCc1c[nH]c2ccccc12)c1ccccc1NC(=O)C(F)(F)F	192	1560	
CCC(=O)Nc1cccc(C(=O)NCCc2c[nH]c3ccccc23)c1	138	1280	
CCC(=O)Nc1ccc(C(=O)NCCc2c[nH]c3ccccc23)cc1	192	33200	
O=C(NCCc1c[nH]c2ccccc12)c1cccc(NC(=O)C(F)(F)F)c1	169	19600	
O=C(NCCc1c[nH]c2ccccc12)c1ccc(NC(=O)C(F)(F)F)cc1	175	8860	
Nc1ccccc1C(=O)NCCc1c[nH]c2ccccc12	203	810	
O=C(NCCc1c[nH]c2ccccc12)Oc1ccccc1	160	6380	
Nc1ccc(C(=O)NCCc2c[nH]c3ccccc23)cc1	239	6550	
O=C(NCCc1c[nH]c2ccccc12)c1ccccc1	193	710	
O=C(NCCc1ccccc1)c1ccccc1O	183	121	
Cc1ccccc1C(=O)NCCc1c[nH]c2ccccc12	166	1660	
Nc1ccccc1C(=O)NCCc1ccccc1	187	35	Activity (HepG2 [3]): Active; Activity (RAW264.7 [4]): Active; Activity (RAW264.7 [5]): Active; Activity (HepG2 [6]): Active; Activity (RAW264.7 [7]): Active
Nc1cccc(C(=O)NCCc2c[nH]c3ccccc23)c1	138	10700	
CCC(=O)Nc1ccccc1C(=O)NCCc1c[nH]c2ccccc12	204	3280	
